Lung fibro prol: blocks proliferation of human lung fibroblasts; LL 47 human lung fibroblast viability, ATP luminescence; stronger effect = lower value; viability, % at 10 µM; hit rate 1.1% among 85,000; AID 719;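 active = viability at or below 50% in the single dose screen; inactive = viability above 50%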;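 note: compound exposure lasted 72 h before the ATP readout; 100% = median luminescence of untreated cell-only wells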
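Test system: LL 47 human lung fibroblasts / Quantity: 1,150 cells in each well / Medium: IMEM growth medium with 15% fetal bovine serum / Incubation: 72 h compound exposure at 37 °C after overnight plating / Detection: CellTiter-Glo luminescence measuring cellular ATP / Read-out: % viability versus median cells-only luminescence / Benchmarks: cell-only wells, no compound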
HCT116 bCat-KO: beta-catenin-lacking colon tumor cell growth suppression; HCT116 beta-catenin knockout viability, CellTiter-Glo, 60 h; stronger effect = lower value; viability, % at 10 µM; hit rate 1.5% among 140,000; AID 818;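 active = viability at or under a set limit, the compound median less 4 SD, cut at about 6% in these data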;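 note: 0% = Hyamine 1622 control at 20 µM and 100% = untreated cell control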
HUVEC inhibit: blocks proliferation of human endothelial cells; HUVEC proliferation, CellTiter-Glo luminescence, 72 h; stronger effect = lower value; viability, % at 10 µM (by protocol); hit rate 1.1% among 86,000; AID 648;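 active = viability at or below 30%; inactive = viability above 30%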;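 note: 100% = median luminescence of DMSO-only cell control wells on each plate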
HCT116 PTEN-null: growth suppressors of cells with PTEN tumor suppressor deletion; viability, % at 10 µM; AID 827; HCT116 PTEN-null viability, CellTiter-Glo, 60 h; stronger effect = lower value; hit rate 1.2% among 140,000;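 active = viability at or below a set limit, 4 SD under the median of all tested compounds, cut at about 3.7% in these data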;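 note: PTEN knockout HCT116 line with beta catenin targeted HCT116 as companion control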
H69AR inhibit: blocks growth of human H69AR lung tumor cells | H69AR lung tumor viability, ATP luminescence, 72 h; stronger effect = lower value | hit rate 6% among 85,000 | viability, % at 10 µM;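 active = viability at or below 40%; inactive = viability above 40%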;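 note: multidrug resistant small cell line overexpressing MRP-1 efflux transporter; 100% = mean luminescence of untreated control wells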
Numbers without * were called inactive. This excerpt belongs to a sample that is enriched for hits.

For CCCC(=O)Nc1ccc(C(=O)NNC(=O)c2ccco2)cc1 the results were HCT116 bCat-KO 91 and HCT116 PTEN-null 87.
CCn1c(C2CC(=O)N(Cc3ccccc3)C2)nc2ccccc21 (stereo not drawn) was read as Lung fibro prol 92, HCT116 bCat-KO 100, HUVEC inhibit 90, HCT116 PTEN-null 103 and H69AR inhibit 85.
Cc1cc(NC(=O)C2CCCC2)nc2c1c(=O)oc1ccccc12 was read as Lung fibro prol 108, HCT116 bCat-KO 82, HUVEC inhibit 72, HCT116 PTEN-null 77 and H69AR inhibit 37*.
Screening CCSc1nc(-c2cccnc2)ccc1C#N returned HCT116 bCat-KO 95 and HCT116 PTEN-null 92.
Cc1nnc(NC(=O)CCC(=O)N2CCN(CCc3ccccc3)CC2)s1 was read as Lung fibro prol 92, HUVEC inhibit 93 and H69AR inhibit 91.
`Cc1ccc(C(C[N+](=O)[O-])n2nc(C)cc2C)cc1` (stereo not drawn) gave HCT116 bCat-KO 3.9* and HCT116 PTEN-null 1.9*.
For CCc1c(C)nc2cc(-c3ccc(OC)c(OC)c3)nn2c1N1CCC(C)CC1 the results were Lung fibro prol 102, HCT116 bCat-KO 75, HUVEC inhibit 105, HCT116 PTEN-null 76 and H69AR inhibit 70.
For O=c1sc(/C=N/Nc2ccccc2)c(Cl)n1Cc1ccccc1 the results were HCT116 bCat-KO 87 and HCT116 PTEN-null 76.
`Cc1ccccc1C(=O)N[C@H](C(=O)OCC(=O)c1ccc[nH]1)C(C)C` gave HCT116 bCat-KO 94 and HCT116 PTEN-null 98.
For CCCc1ccc(OCc2nc(-c3ccc(NC(=O)c4cccs4)cc3)no2)cc1 the results were HCT116 bCat-KO 15 and HCT116 PTEN-null 25.
Screening O=C(Nc1cccc(S(=O)(=O)N2CCCCC2)c1)c1ccc2ccccc2n1 returned HCT116 bCat-KO 67 and HCT116 PTEN-null 69.
COc1ccc(OC(C)C(=O)N2CCc3ccccc3C2)cc1 (stereo not drawn) was read as Lung fibro prol 96, HCT116 bCat-KO 32, HUVEC inhibit 74, HCT116 PTEN-null 33 and H69AR inhibit 25*.
`CCCn1c(N2CCN(CC(=O)c3c(C)n(C)c4ccc(OC)cc34)CC2)nc2c1c(=O)[nH]c(=O)n2C` gave Lung fibro prol 41*, HCT116 bCat-KO 15, HUVEC inhibit 97, HCT116 PTEN-null 18 and H69AR inhibit 33*.
`CCOC(=O)N1CCC(NC(=O)c2ccc3c(c2)N(Cc2ccc(F)cc2)CCS3)CC1` gave Lung fibro prol 98, HCT116 bCat-KO 32, HUVEC inhibit 83, HCT116 PTEN-null 34 and H69AR inhibit 24*.
`CCOC(=O)C1=C(C)OC(N)=C(C#N)C1c1cc2c(cc1Br)OCO2` (stereo not drawn) gave Lung fibro prol 92, HCT116 bCat-KO 85, HUVEC inhibit 89, HCT116 PTEN-null 87 and H69AR inhibit 30*.
`Nc1nc(CN2CCCCCC2)nc(Nc2ccccc2)n1` gave Lung fibro prol 106, HCT116 bCat-KO 64, HUVEC inhibit 112, HCT116 PTEN-null 63 and H69AR inhibit 77.
For Cc1ccc(Cl)cc1NC(=O)c1ccccc1OCC(=O)Nc1ccc(Cl)cc1 the results were HCT116 bCat-KO 27 and HCT116 PTEN-null 2.9*.
`O=c1[nH]c2cc3c(cc2cc1C(c1nnnn1C1CCCCC1)N1CCSCC1)OCCO3` (stereo not drawn) gave Lung fibro prol 28*, HCT116 bCat-KO 83, HUVEC inhibit 86, HCT116 PTEN-null 85 and H69AR inhibit 2.0*.
For COC(=O)CSC1=C(C#N)C(c2cccc(F)c2)CC(=O)N1 (stereo not drawn) the results were Lung fibro prol 93, HCT116 bCat-KO 40, HUVEC inhibit 90, HCT116 PTEN-null 39 and H69AR inhibit 28*.
For O=S(=O)(CCSc1ccccn1)c1nc2ccccc2s1 the results were Lung fibro prol 43*, HCT116 bCat-KO 35, HUVEC inhibit 37, HCT116 PTEN-null 53 and H69AR inhibit 1.9*.
`CCc1ccc(-c2nc(CN3CCC(C(=O)NCc4ccccc4OC)CC3)c(C)o2)cc1` gave Lung fibro prol 66, HCT116 bCat-KO 21, HUVEC inhibit 32, HCT116 PTEN-null 34 and H69AR inhibit 18*.
Screening O=C(CCN1CCN(Cc2ccccc2)CC1)Nc1ccc(OCc2ccccc2)cc1 returned Lung fibro prol 87, HCT116 bCat-KO 70, HUVEC inhibit 8.7*, HCT116 PTEN-null 70 and H69AR inhibit 29*.
`O=C(CCc1ccccc1)Nc1ccc2c(c1)OCCO2` gave Lung fibro prol 95, HCT116 bCat-KO 98, HUVEC inhibit 90, HCT116 PTEN-null 102 and H69AR inhibit 86.
For O=C(CSc1cccc2cccnc12)N1CCCC1 the results were Lung fibro prol 18*, HCT116 bCat-KO 8, HUVEC inhibit 64, HCT116 PTEN-null 8 and H69AR inhibit 0.0*.
O=c1[nH]c2ccccc2c2nc3ccccn3c12 was read as Lung fibro prol 90, HCT116 bCat-KO 72, HUVEC inhibit 89, HCT116 PTEN-null 72 and H69AR inhibit 35*.
O=C(NCCCN1CCN(CCCNC(=O)c2ccc(F)cc2)CC1)c1ccc(F)cc1 was read as Lung fibro prol 100, HCT116 bCat-KO 74, HUVEC inhibit 97, HCT116 PTEN-null 72 and H69AR inhibit 97.
Screening Cc1cc(NC(=O)CN2CCN(Cc3ccccc3)CC2)nc2c1c(=O)oc1ccccc12 returned Lung fibro prol 64, HUVEC inhibit 60 and H69AR inhibit 22*.
For O=C(O)c1ccc(COCC(F)(F)C(F)F)o1 the results were HCT116 bCat-KO 104 and HCT116 PTEN-null 95.
For COc1ccc(-c2nn(-c3ccccc3)cc2/C=N/N=C(N)N)cc1OC the results were HCT116 bCat-KO 1.6* and HCT116 PTEN-null 1.2*.
Screening O=C(Nc1ccc2oc(-c3cccc(F)c3)nc2c1)c1ccccc1F returned Lung fibro prol 103, HCT116 bCat-KO 7, HUVEC inhibit 64, HCT116 PTEN-null 2.4* and H69AR inhibit 49.
For CC(C)OCCCN1C(=O)c2[nH]nc(-c3ccccc3O)c2C1c1cccc(Cl)c1 (stereo not drawn) the results were Lung fibro prol 86, HCT116 bCat-KO 40, HUVEC inhibit 5.7*, HCT116 PTEN-null 19 and H69AR inhibit 6.5*.
For CCc1ccc(-c2nc(CN3CCC(C(=O)NCc4ccc(F)cc4)CC3)c(C)o2)cc1 the results were Lung fibro prol 96, HCT116 bCat-KO 43, HUVEC inhibit 14*, HCT116 PTEN-null 51 and H69AR inhibit 3.3*.
Screening O=C(NC(=Nc1nc2ccccc2o1)NC(=O)c1ccccc1)c1ccccc1 returned HCT116 bCat-KO 91 and HCT116 PTEN-null 102.
Screening COc1ccc(CCC(=O)N2CCN(S(=O)(=O)c3ccc4ccccc4c3)CC2)cc1 returned Lung fibro prol 96, HCT116 bCat-KO 84, HUVEC inhibit 96, HCT116 PTEN-null 82 and H69AR inhibit 54.
`O=C(CCSc1nnc(-c2ccncc2)o1)Nc1ccccc1` gave Lung fibro prol 107, HCT116 bCat-KO 96, HUVEC inhibit 102, HCT116 PTEN-null 89 and H69AR inhibit 103.
